Some results are limits rather than exact numbers.

The assay concerns HepG2. In words: Antiproliferative activity against human HepG2 cells after 48 hrs by MTT assay. The assay is classed as functional, cell-based. As to conditions: HepG2, 48 h. An outline of the steps:
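HepG2 exposed to compounds for 48 h; MTT readout; camptothecin positive control; IC50 calculated; mean ± SD of three independent experiments, each in triplicate.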
(Formazan colour is commonly taken as a measure of viable cells.)
`COc1ccc2c(c1)c(/C=C1\CC[C@@H]3[C@H]4CCCN5CCC[C@H](CN3C1=O)[C@@H]45)cn2Cc1ccc(OCc2ccc(OC(F)(F)F)cc2)cc1`: half-maximal inhibition (IC50) required 5.72 µM.
For `O=C1/C(=C/c2cn(Cc3ccccc3)c3ccccc23)CC[C@@H]2[C@H]3CCCN4CCC[C@H](CN12)[C@@H]34` the value was 6.95 µM; for `O=C1/C(=C/c2cccn2Cc2ccc(F)cc2)CC[C@@H]2[C@H]3CCCN4CCC[C@H](CN12)[C@@H]34`, 29.4 µM; for `Cc1cc(C)cc(Cn2cccc2/C=C2\CC[C@@H]3[C@H]4CCCN5CCC[C@H](CN3C2=O)[C@@H]45)c1`, 14.8 µM.
In the case of `O=C1/C(=C/c2cn(Cc3ccc(OCc4ccccc4)cc3)c3ccccc23)CC[C@@H]2[C@H]3CCCN4CCC[C@H](CN12)[C@@H]34`, half-maximal inhibition (IC50) required 3.08 µM.
With `Cc1ccc2c(c1)c(/C=C1\CC[C@@H]3[C@H]4CCCN5CCC[C@H](CN3C1=O)[C@@H]45)cn2Cc1ccc(OCc2ccccc2)cc1`, the IC50 was determined as 7.71 µM.
Regarding `COc1ccc2c(c1)c(/C=C1\CC[C@@H]3[C@H]4CCCN5CCC[C@H](CN3C1=O)[C@@H]45)cn2Cc1ccc(OCc2ccc(C)cc2)cc1`, it took 4.18 µM to reach half-maximal inhibition (IC50).
As for `O=C1/C(=C/c2cn(Cc3ccc(OCc4ccccc4)cc3)c3cc(Cl)ccc23)CC[C@@H]2[C@H]3CCCN4CCC[C@H](CN12)[C@@H]34`, half-maximal inhibition (IC50) required 14.3 µM.
Under `O=C1/C(=C/c2cccn2Cc2ccc3ccccc3c2)CC[C@@H]2[C@H]3CCCN4CCC[C@H](CN12)[C@@H]34` stands 16.1 µM.
Under `Cc1ccc(Cn2cccc2/C=C2\CC[C@@H]3[C@H]4CCCN5CCC[C@H](CN3C2=O)[C@@H]45)cc1` stands 17.3 µM; under `O=C1/C(=C/c2cccn2Cc2ccccc2Br)CC[C@@H]2[C@H]3CCCN4CCC[C@H](CN12)[C@@H]34`, 13.5 µM; under `CC(C)(C)c1ccc(COc2ccc(Cn3cc(/C=C4\CC[C@@H]5[C@H]6CCCN7CCC[C@H](CN5C4=O)[C@@H]67)c4ccccc43)cc2)cc1`, 6.07 µM.
With `COc1ccc2c(c1)c(/C=C1\CC[C@@H]3[C@H]4CCCN5CCC[C@H](CN3C1=O)[C@@H]45)cn2Cc1ccc(OCc2ccc(Br)cc2)cc1`, the IC50 amounted to 6.31 µM.
For `O=C1/C(=C/c2cccn2Cc2ccc(Br)cc2)CC[C@@H]2[C@H]3CCCN4CCC[C@H](CN12)[C@@H]34` the value was 12.6 µM.
The compound `CC(C)(C)c1cc(Cn2cccc2/C=C2\CC[C@@H]3[C@H]4CCCN5CCC[C@H](CN3C2=O)[C@@H]45)cc(C(C)(C)C)c1` returned an IC50 of 18.1 µM.
For `COc1ccc2c(ccn2Cc2ccc(OCc3ccccc3)cc2)c1` the value was more than 50 µM; for `O=C1/C(=C/c2ccc3c(ccn3Cc3ccc(OCc4ccccc4)cc3)c2)CC[C@@H]2[C@H]3CCCN4CCC[C@H](CN12)[C@@H]34`, 7.25 µM; for `COc1ccc2c(c1)c(/C=C1\CC[C@@H]3[C@H]4CCCN5CCC[C@H](CN3C1=O)[C@@H]45)cn2Cc1ccc(OCc2ccc(C(C)(C)C)cc2)cc1`, 5.86 µM.
Regarding `O=C1/C(=C/c2cn(Cc3ccccc3Cl)c3ccccc23)CC[C@@H]2[C@H]3CCCN4CCC[C@H](CN12)[C@@H]34`, the IC50 was 9.05 µM.
Under `COc1ccc(Br)c(Cn2cccc2/C=C2\CC[C@@H]3[C@H]4CCCN5CCC[C@H](CN3C2=O)[C@@H]45)c1` stands 9.66 µM; under `COc1ccc2c(c1)c(/C=C1\CC[C@@H]3[C@H]4CCCN5CCC[C@H](CN3C1=O)[C@@H]45)cn2Cc1ccc(OCc2ccc(F)cc2)cc1`, 3.12 µM; under `CC(C)(C)c1ccc(Cn2cccc2/C=C2\CC[C@@H]3[C@H]4CCCN5CCC[C@H](CN3C2=O)[C@@H]45)cc1`, 13.6 µM.
For `COc1ccc(Cn2cccc2/C=C2\CC[C@@H]3[C@H]4CCCN5CCC[C@H](CN3C2=O)[C@@H]45)cc1` the value was 30.1 µM.
As to `c1ccc(COc2ccc(Cn3ccc4ccccc43)cc2)cc1`, the IC50 was more than 50 µM.
Compound `O=C1/C(=C/c2cccn2Cc2ccccc2Cl)CC[C@@H]2[C@H]3CCCN4CCC[C@H](CN12)[C@@H]34` displayed an IC50 of 17.4 µM.
For `COc1ccc(Cn2cc(/C=C3\CC[C@@H]4[C@H]5CCCN6CCC[C@H](CN4C3=O)[C@@H]56)c3ccccc32)cc1` the value was 8.23 µM; for `O=C1/C(=C/c2cn(Cc3cccc(Br)c3)c3ccccc23)CC[C@@H]2[C@H]3CCCN4CCC[C@H](CN12)[C@@H]34`, 8.62 µM.
For `COc1cccc(Cn2cc(/C=C3\CC[C@@H]4[C@H]5CCCN6CCC[C@H](CN4C3=O)[C@@H]56)c3ccccc32)c1` the value was 8.14 µM; for `O=C1/C(=C/c2cn(Cc3ccc(Br)cc3)c3ccccc23)CC[C@@H]2[C@H]3CCCN4CCC[C@H](CN12)[C@@H]34`, 5.94 µM.
Consider `O=C1/C(=C/c2cn(Cc3ccc(OC(F)(F)F)cc3)c3ccccc23)CC[C@@H]2[C@H]3CCCN4CCC[C@H](CN12)[C@@H]34`, for which the half-inhibitory concentration (IC50) came out at 8.73 µM.
`O=C1/C(=C/c2cn(Cc3ccc(OCc4ccc(F)cc4)cc3)c3ccccc23)CC[C@@H]2[C@H]3CCCN4CCC[C@H](CN12)[C@@H]34`: the IC50 was 4.83 µM.
Under `O=C1/C(=C/c2cn(Cc3ccc(OCc4ccccc4)cc3)c3ccc(Br)cc23)CC[C@@H]2[C@H]3CCCN4CCC[C@H](CN12)[C@@H]34` stands 3.97 µM; under `O=C1/C(=C/c2cn(Cc3c(Cl)cccc3Cl)c3ccccc23)CC[C@@H]2[C@H]3CCCN4CCC[C@H](CN12)[C@@H]34`, 9.78 µM.
`O=C1/C(=C/c2cn(Cc3ccc4ccccc4c3)c3ccccc23)CC[C@@H]2[C@H]3CCCN4CCC[C@H](CN12)[C@@H]34` came in with an IC50 of 12.8 µM.
Under `O=C1/C(=C/c2cn(Cc3ccc(OCc4ccc(OC(F)(F)F)cc4)cc3)c3ccccc23)CC[C@@H]2[C@H]3CCCN4CCC[C@H](CN12)[C@@H]34` stands 6.01 µM.
Under `COc1cc(Cn2cccc2/C=C2\CC[C@@H]3[C@H]4CCCN5CCC[C@H](CN3C2=O)[C@@H]45)cc(OC)c1` stands 21.2 µM.
For `O=C1/C(=C/c2cccn2Cc2ccccc2)CC[C@@H]2[C@H]3CCCN4CCC[C@H](CN12)[C@@H]34` the value was 10.9 µM.
In turn, `Cc1ccccc1Cn1cccc1/C=C1\CC[C@@H]2[C@H]3CCCN4CCC[C@H](CN2C1=O)[C@@H]34` had an IC50 of 25.3 µM.
Regarding `O=C1/C(=C/c2cccn2Cc2cccc(Cl)c2)CC[C@@H]2[C@H]3CCCN4CCC[C@H](CN12)[C@@H]34`, the IC50 was 16.6 µM.
For `Cc1ccc(Cn2cc(/C=C3\CC[C@@H]4[C@H]5CCCN6CCC[C@H](CN4C3=O)[C@@H]56)c3ccccc32)cc1` the value was 9.39 µM; for `Cc1ccc(COc2ccc(Cn3cc(/C=C4\CC[C@@H]5[C@H]6CCCN7CCC[C@H](CN5C4=O)[C@@H]67)c4ccccc43)cc2)cc1`, 5.32 µM.
`Cn1cccc1/C=C1\CC[C@@H]2[C@H]3CCCN4CCC[C@H](CN2C1=O)[C@@H]34`: the IC50 was more than 100 µM.
In turn, `O=C1/C(=C/c2cccn2Cc2ccc(OCc3ccccc3)cc2)CC[C@@H]2[C@H]3CCCN4CCC[C@H](CN12)[C@@H]34` registered an IC50 of 7.22 µM.
In turn, `Cc1cccc(Cn2cccc2/C=C2\CC[C@@H]3[C@H]4CCCN5CCC[C@H](CN3C2=O)[C@@H]45)c1` showed an IC50 of 18.1 µM.
Under `Cc1cccc(Cn2cc(/C=C3\CC[C@@H]4[C@H]5CCCN6CCC[C@H](CN4C3=O)[C@@H]56)c3ccccc32)c1` stands 8.27 µM; under `COc1ccc(Br)c(Cn2cc(/C=C3\CC[C@@H]4[C@H]5CCCN6CCC[C@H](CN4C3=O)[C@@H]56)c3ccccc32)c1`, 4.16 µM.
Under `Cc1ccccc1Cn1cc(/C=C2\CC[C@@H]3[C@H]4CCCN5CCC[C@H](CN3C2=O)[C@@H]45)c2ccccc21` stands 16.3 µM; under `O=C1/C(=C/c2cn(Cc3ccc(Cl)cc3)c3ccccc23)CC[C@@H]2[C@H]3CCCN4CCC[C@H](CN12)[C@@H]34`, 6.59 µM; under `Cc1cc(C)cc(Cn2cc(/C=C3\CC[C@@H]4[C@H]5CCCN6CCC[C@H](CN4C3=O)[C@@H]56)c3ccccc32)c1`, 4.56 µM.
Under `O=C1/C(=C/c2cn(Cc3ccc(OCc4ccccc4)cc3)c3ccccc23)CC[C@@H]2[C@H]3CCCN4CCC[C@@H](CN12)[C@@H]34` stands 9.96 µM; under `COc1cc(Cn2cc(/C=C3\CC[C@@H]4[C@H]5CCCN6CCC[C@H](CN4C3=O)[C@@H]56)c3ccccc32)cc(OC)c1`, 6.88 µM.
The compound `O=C1/C(=C/c2cn(Cc3ccc(OCc4ccc(Br)cc4)cc3)c3ccccc23)CC[C@@H]2[C@H]3CCCN4CCC[C@H](CN12)[C@@H]34` had an IC50 of 10.1 µM.
Take `COc1ccc2c(c1)c(/C=C1\CC[C@@H]3[C@H]4CCCN5CCC[C@H](CN3C1=O)[C@@H]45)cn2Cc1ccc(OCc2ccc(Cl)cc2)cc1`: inhibition was half-maximal at 3.97 µM (IC50).
On to `O=C1/C(=C/c2cccn2Cc2ccc(OC(F)(F)F)cc2)CC[C@@H]2[C@H]3CCCN4CCC[C@H](CN12)[C@@H]34`, for which it took 26.5 µM to reach half-maximal inhibition (IC50).
Under `COc1cccc(Cn2cccc2/C=C2\CC[C@@H]3[C@H]4CCCN5CCC[C@H](CN3C2=O)[C@@H]45)c1` stands 17.2 µM; under `O=C1/C(=C/c2cccc3c2ccn3Cc2ccc(OCc3ccccc3)cc2)CC[C@@H]2[C@H]3CCCN4CCC[C@H](CN12)[C@@H]34`, 15.2 µM.

A word on the IC50: it is the concentration needed to halve the response being measured. A low value points to greater potency in that assay.

The values are drawn from ChEMBL document CHEMBL4270613, “Design, synthesis, biological evaluation and structure-activity relationship of sophoridine derivatives bearing pyrrole or indole scaffold as potential antitumor agents” (Eur J Med Chem, 2018).
